# Rce1 inh: inhibitors of yeast Ras-converting enzyme. Q03530. yeast membranes, quenched prenylated peptide cleavage fluorescence. calls only. 0.27% of 290,000 active;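 active = fall in fluorescence gain of 50% or more versus controls, with final raw signal at or below 3038400; inconclusive = same 50% fall but final raw signal above 3038400; inactive = fall in fluorescence gain under 50%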;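 also: plate controls were neutral control wells for no effect and wells lacking membranes for full effect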
# Runt-SMMHC FRET: Runt domain-CBFb-SMMHC interaction inhibition; Q01196+Q13951; Cerulean-Runt/Venus-CBFb-SMMHC FRET ratio 530/480, 1 h; inhibition, % at 20 µM; 0.74% of 220,000 active; AID 1434;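 active = mean inhibition across duplicate retests at 20 µM reaching about 50%, limit read from the data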;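 also: 0% = DMSO wells and 100% = wells with excess untagged CBFb-SMMHC; inhibitors lower the FRET ratio by blocking Runt binding to CBFb-SMMHC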
# Target sequence (Q01196 whole entry, looked up, the tested form may be a part): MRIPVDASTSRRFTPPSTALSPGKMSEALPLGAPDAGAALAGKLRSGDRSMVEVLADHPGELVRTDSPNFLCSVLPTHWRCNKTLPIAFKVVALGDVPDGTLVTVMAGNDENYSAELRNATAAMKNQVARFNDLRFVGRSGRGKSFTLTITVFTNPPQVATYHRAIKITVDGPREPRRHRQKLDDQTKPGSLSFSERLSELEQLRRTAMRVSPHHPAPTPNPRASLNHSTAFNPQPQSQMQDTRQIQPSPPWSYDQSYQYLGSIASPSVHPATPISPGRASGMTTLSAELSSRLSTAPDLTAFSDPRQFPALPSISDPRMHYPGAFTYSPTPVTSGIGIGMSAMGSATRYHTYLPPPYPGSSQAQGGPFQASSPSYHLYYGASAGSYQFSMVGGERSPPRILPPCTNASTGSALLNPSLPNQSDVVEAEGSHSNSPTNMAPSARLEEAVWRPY
# Target sequence (Q13951 whole entry, looked up, the tested form may be a part): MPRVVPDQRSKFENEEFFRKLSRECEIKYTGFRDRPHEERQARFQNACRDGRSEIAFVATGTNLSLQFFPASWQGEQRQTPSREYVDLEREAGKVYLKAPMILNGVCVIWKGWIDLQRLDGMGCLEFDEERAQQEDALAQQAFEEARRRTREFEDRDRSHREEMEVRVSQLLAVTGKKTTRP
# RanGTP-Imp inh: inhibitors of RanGTP-importin-beta interaction, primary screen, biochemical, FRET, CFP-Ran, YFP-importin-beta, homogeneous. 1.1% of 300,000 active. inhibition, % (no concentration beside the values). cell-free CFP-Ran/YFP-importin-beta FRET ratio;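 active = more than half of the replicate wells show a fall in the fluorescence ratio signal beyond about 16%, limit read from the data, passing the limit was not always enough; inconclusive = exactly half of the replicate wells pass the set limit; inactive = fewer than half of replicates pass the limit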;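 also: 0% = DMSO wells and 100% = Ran loaded with GDP instead of GTP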
# Runt-CBFb FRET: blocks binding of human RUNX1 Runt domain to CBFb; inhibition, % at 20 µM; 0.46% of 220,000 active; AID 1496; Q01196+Q13951; Cerulean-Runt/Venus-CBFb FRET ratio 530/480, 1 h;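 active = inhibition over about 50% at 20 µM in the single-dose screen, limit read from the data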;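 also: 0% = DMSO wells and 100% = excess unlabeled CBFb competitor control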
#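 System: Cerulean-labeled Runt domain protein | Quantity: 100 nM of each labeled protein | Schedule: 1 h compound exposure, room temperature | Detection: Fluorescence energy transfer, 422 nm excitation, 530/480 nm emission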
# Platelet DG rel: modulates dense granule release in human platelets; inhibition, %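 (compounds screened at 7.5 µM in platelet-rich plasma)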; 0.22% of 300,000 active; human platelet-rich plasma, SFLLRN dense granule ATP release, luminescence;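 active = mean replicate score, as percent of positive control, at or above 50; inconclusive = mean below 50 but at least one replicate at or above 50; inactive = mean and every replicate below 50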
# YIC counter: counter-screen for RanGTP-importin-beta inhibitors: YIC FRET probe; Purified YIC probe, intramolecular FRET ratio YFP/CFP; IC50, µM; 40% of 1,000 active; shares compounds with RanGTP-Imp inh;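 active = fitted half-maximal inhibitory concentration no more than tenfold above the top dose tested; inconclusive = flat fit with 30 to 70% activity, or poor fit; inactive = half-maximal concentration beyond tenfold above the top dose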
# Numbers without * were called inactive; i = inactive; ? = inconclusive; nt = no result given. Rows were chosen to be rich in hits. Some 1.8% of all compounds tested hit in one or more screens of this group.
SMILES,Rce1 inh,Runt-SMMHC FRET,RanGTP-Imp inh,Runt-CBFb FRET,Platelet DG rel,YIC counter
COc1ccc(S(=O)(=O)N/N=C\c2ccccc2F)cc1,i,nt,-1.3,nt,-4.5,nt
CCc1nnc(NC(=O)c2c(C)nn(-c3ccccc3)c2Cl)s1,i,-1.1,20.1*,-1.5,-2.4,>50
CCCc1c(C(=O)NNc2cc(C(F)(F)F)ccc2Cl)cnn1-c1ccccc1,i,1.8,2.0,-2.1,10.3,nt
Oc1c(C=Nc2ccccc2)sc2ccccc12,i,nt,16.3*,nt,45.4,7.57*
CCN(CC)S(=O)(=O)c1ccc2oc(C(=O)NCCCN3CCOCC3)c(C)c2c1,i,-0.4,17.0*,-0.3,2.2,>50
CC(=O)O/N=C/c1c(Cl)n(C)c2ccccc12,i,3.8,47.8*,-1.2,-0.6,>50
COC(=O)c1cc(=O)n2c(sc3ccccc32)c1C#N,nt,88.1*,44.8*,66.3*,-5.4,4.11*
O=C(NCCC(=O)N1CCCC(C(F)(F)F)C1)c1ccc(Br)cc1 (stereo not given),i,nt,1.8,nt,-13.3,nt
COC(=O)C1=CN(Cc2ccccc2)C=C(C(=O)OC)C1c1ccc(O)c(OC)c1,i,nt,28.4*,nt,5.4,>50
Cc1ccc(/C=C/c2nc3ccccc3c(=O)[nH]2)cc1,i,-0.9,1.0,2.0,45.0,nt
CCOC(=O)C1C(c2ccccc2)N(C)OC1(O)C(F)(F)F (stereo not given),i,0.6,-2.5,0.1,0.4,nt
CC(C)(C)NC(=O)C(c1ccco1)N(Cc1ccc(F)cc1)C(=O)c1snc(C(N)=O)c1N (stereo not given),i,1.7,28.4*,-3.7,-9.5,>50
O=[N+]([O-])c1ccc(CNC2CCCc3ccccc32)cc1 (stereo not given),i,72.2*,25.3*,30.5,-2.8,>50
CCc1ccc(CNc2ccc3c(c2)ncn3C(C)(C)C)cc1,i,nt,17.8*,nt,6.9,>50
CCCC(C(=O)NC1CCCC1)N(Cc1ccccc1)C(=O)c1snc(C(N)=O)c1N (stereo not given),i,nt,0.9,nt,0.6,nt
COC(=O)c1cc(OC)c(OC)cc1NC(=O)c1csc(C)c1,i,nt,-0.8,nt,37.0,nt
CC(C)Sc1nc(N2CCOCC2)c2c(c1C#N)CC(C)(C)N(C)C2,i,79.2*,27.3*,36.4,2.9,39.3*
COCCNC(=O)C(C)OC(=O)c1cc2occc2n1C (stereo not given),i,0.1,19.2*,1.6,-8.8,>50
Cn1cnc(S(=O)(=O)N2CCN(c3ccc(Cl)cc3)CC2)c1,i,nt,17.6*,nt,4.0,>50
Nc1cc(C(=O)OCC(=O)NCCCc2ccccc2)ccc1Cl,i,nt,3.4,nt,4.8,nt
C[C@@H]1CN([C@@H](C)CO)C(=O)c2cc(NS(C)(=O)=O)ccc2O[C@@H](C)CCCCO[C@H]1CN(C)C(=O)Cc1ccccc1,nt,nt,nt,nt,nt,>50
O=C(COC(=O)c1ccc2ccccc2c1)NCCCc1ccccc1,i,1.1,16.6*,-2.1,-9.0,>50
CCC(C)S(=O)(=O)c1snnc1C (stereo not given),i,-0.4,2.2,3.6,-0.2,nt
CC#CC(=O)N1CCC(C(=O)Nc2ccc(Oc3ccccc3)nc2)CC1,i,nt,17.6*,nt,-2.4,>50
CC(=O)CSc1nc(N)c(C#N)c(-c2cccs2)c1C#N,i,-2.3,-0.6,-0.1,-2.4,nt
SMILES,Rce1 inh,Runt-SMMHC FRET,RanGTP-Imp inh,Runt-CBFb FRET,Platelet DG rel,YIC counter
COc1ccc(CNC(=O)C2CC(=O)N(C3CCCCC3)C2)cc1 (stereo not given),i,nt,21.1*,nt,-4.4,>50
OCCNc1c2ccccc2nc2c(F)c(F)c(F)c(F)c12,i,nt,20.0*,47.3,2.7,6.49*
CCOC(=O)c1nnn2c1nc(N1CCCCC1)c1ccccc12,i,1.4,2.0,0.5,7.2,nt
COC(=O)C1=CN(Cc2ccc(OC)c(OC)c2)C=C(C(=O)OC)C1c1ccccc1F,i,nt,28.2*,nt,10.7,11.1*
C/C(=N/NC(=O)CC1N=C(Cc2ccccc2)NNC1=O)c1cccnc1 (stereo not given),i,3.6,1.1,-2.3,7.2,nt
Cn1c(=O)c2c(nc(CN3CCCCC3)n2CCCc2ccccc2)n(C)c1=O,i,nt,3.3,nt,2.0,nt
CCOC(=O)c1ccc(NC(=O)CSc2nc(C)nc3c2c(=O)n(C)c(=O)n3C)cc1,i,-0.2,19.2*,-17.9,-13.0,>50
O=c1c(-c2nc3ccccc3s2)cccn1Cc1ccccc1,i,32.5,9.1,11.7,1.7,nt
CNS(=O)(=O)c1cc(OC)c(OC)cc1CC(=O)OC,i,1.7,20.8*,0.0,3.2,>50
Cc1ccc(C)c(Nc2c(F)c(F)c(F)c(F)c2C(=O)O)c1,i,-1.2,1.0,1.1,4.6,nt
CN(C)c1nc(-c2ccccc2)cc(C(F)(F)F)c1C#N,i,94.8*,29.4*,37.7,-2.8,10.4*
COc1ccc(NC(=O)c2cc3ccc(O)cc3o/c2=N\O)cc1,i,nt,28.2*,nt,33.6,50.7*
C=C(C)Cn1c(SCC(=O)O)nnc1-c1ccc(OC)cc1,i,1.0,21.7*,-1.0,3.5,>50
COc1cc(NC(=O)Cn2cnc(S(=O)(=O)N3CCOCC3)c2)cc(OC)c1OC,i,nt,-0.7,nt,-1.7,nt
Cc1ccccc1-n1c(=O)cc(N2CCC3(CC2)OCCO3)[nH]c1=O,i,0.7,33.2*,-0.6,6.1,>50
Cc1cc(C)c(C(=O)NC2CC(C)(C)Cc3c2cnn3-c2cccc(F)c2)[nH]1 (stereo not given),i,nt,1.3,nt,-5.2,nt
N#CCCn1cc(C(=O)Nc2ccc([N+](=O)[O-])cc2)c(-c2cc3ccccc3o2)n1,i,1.1,-1.3,-1.9,-5.0,nt
O=C1C(=O)N(CCN2CCOCC2)C(c2cccnc2)/C1=C(/O)c1ccccc1 (stereo not given),i,nt,4.4,nt,-0.7,nt
COc1ccc(C2C(C#N)=C(N)Oc3cc4c(cc32)OCO4)cc1 (stereo not given),i,9.8,25.0*,12.6,-7.9,>50
CCC1CCCCN1C(=S)NC(=O)c1ccc([N+](=O)[O-])cc1 (stereo not given),i,-4.3,-0.6,2.7,-0.6,nt
CCc1cc(=O)oc2c(C)c(OCC(=O)NC3CC(C)(C)NC(C)(C)C3)ccc12,i,nt,-1.5,nt,?,nt
O=C1CSC(=S)N1/N=C/c1cc(Br)c(O)c(Br)c1,i,nt,-18.4,nt,1.7,nt
Cc1oc2cc(O)ccc2c(=O)c1-c1nncn1-c1ccccc1,i,92.9*,37.3*,32.2,-2.9,14.1*
Cc1cc(-c2cccs2)n[nH]1,i,4.1,0.2,1.7,1.9,nt
O=C(O)c1ccccc1C(=O)Nc1ccccc1,i,-2.7,2.2,6.8,-1.3,nt
c1csc(-c2nc3nc4ccccc4nc3n2Cc2ccc3c(c2)OCO3)c1,nt,-1.4,nt,-1.8,nt,nt
